PfG6PD inh – PfG6PD (Plasmodium falciparum) enzyme inhibition; PfGluPho enzyme, NADPH resazurin-diaphorase fluorescence; AID 504690; actives 0.78% (n = 350,000); inhibition, % at 20 µM;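 active means inhibition reaching at least a set limit at 20 µM in the primary screen, cut at about 59% in these data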;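 further: 0% = DMSO wells with substrate and 100% = DMSO wells lacking glucose-6-phosphate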
G6PDH CS – L. mesenteroides G6PDH inhibition counter-screen; inhibition, % at 5 µM; actives 0.12% (n = 200,000); Purified L. mesenteroides G6PDH, diaphorase/resazurin coupled fluorescence, 45 min; in the data active means inhibition above about 50%
Tb hexokinase – T. brucei hexokinase 1 inhibition | AID 1430 | recombinant TbHK1, G6PDH-coupled NADH A340 | inhibition, % at 10 µM | actives 0.11% (n = 220,000);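 active means inhibition of 50% or more in the single-dose primary screen; inactive means inhibition below 50%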
HKDC1 inhibitor – inhibitors of human hexokinase HKDC1. Q2TB90. recombinant HKDC1, G6PDH/diaphorase resazurin coupled fluorescence. inhibition, % at 20 µM. actives 0.16% (n = 340,000);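 active means inhibition above about 35% when tested at 20 µM, limit read from the data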;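 further: plate controls were DMSO wells with enzyme for no effect and DMSO wells lacking enzyme for full effect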
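Material – in-house recombinant HK5 (HKDC1) enzyme · Quantity – HKDC1 at 5 µg/mL · Buffer or medium – pH 8.0 Tris buffer with 10 mM MgCl2 · Reagent – glucose with 1 mM ATP · Dosing – single 20 µM dose · Times – reaction time 90 min, room temperature, protected from light · Technique – resorufin fluorescence at 613 nm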
Diaph inh CS – diaphorase inhibition or chemical oxidation counter-screen | AID 1217 | diaphorase resazurin-to-resorufin fluorescence, NADH, 16 min; bacterial (C. kluyveri) enzyme, not human | actives 0.69% (n = 190,000) | inhibition, % at 20 µM;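 active means primary screen inhibition at 20 µM above a set limit, cut at about 50% in these data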;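 further: plate controls were DMSO with full reaction for no effect and wells lacking NADH for full effect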
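Test system: Clostridium kluyveri diaphorase enzyme / Quantity: diaphorase at 0.14 U/mL in enzyme working solution / Incubation: 16-min room-temperature incubation before reading / Benchmarks: NADH-free wells as positive control, DMSO-only neutral wells / Signal: resorufin fluorescence 544/590 nm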
Diaphorase act – activates diaphorase or chemically reduces, flagging diaphorase assay artifacts; Diaphorase/resazurin coupled assay, resorufin fluorescence, 16 min; active compounds read high; 1 = vehicle wells, 0 = NADH-free wells; activation factor at 20 µM; actives 0.005% (n = 190,000);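 active means diaphorase activity raised at least twofold by the compound at 20 µM; inactive means activation factor below 2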
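Test system: Clostridium kluyveri diaphorase, purified enzyme. Buffer or medium: 50 mM HEPES pH 7.4 buffer plus MgCl2 and Tween 20. Also added: 0.114 mM NADH and 0.1 mM resazurin, final amounts. Dosing: compound 20 µM once, DMSO 1%. Schedule: 16 min enzyme reaction, ambient temperature. Detection: fluorescence of resorufin, 544 nm excitation, 590 nm emission.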
* hit, by the source's call; x = no result given. The list is not random: actives were taken first. Their share in the collection is about 1.3%.

SMILES	PfG6PD inh	G6PDH CS	Tb hexokinase	HKDC1 inhibitor	Diaph inh CS	Diaphorase act
COC(=O)C1=C(C)N(C)C(=O)NC1c1cc2c(cc1[N+](=O)[O-])OCO2 (stereo not given)	30	10	-6	1	59*	0.4
COc1ccc(/C=N/NC(=O)c2cc(O)c(O)c(O)c2)cc1Cn1cc([N+](=O)[O-])cn1	53	7	-8	16	66*	0.3
CCCCCCn1c(SCC(=O)OC)nc2c1c(=O)[nH]c(=O)n2C	78*	-10	-3	-17	15	0.9
Cc1ccc(NC(=O)Cn2c(C)cc(C)c(C#N)c2=O)c(Cl)c1	-17	5	-10	1	9	0.9
CCOc1ccc(-n2c(=S)sc3c(=O)[nH]c(SCC(=O)C(C)(C)C)nc32)cc1	6	1	-3	1	68*	0.3
O=C(O)CC(CCc1ccccc1)OC1OC(CO)C(O)C(O)C1O (stereo not given)	-15	x	73*	1	x	x
CC1=NC(C)(C)CC2CCC(O)C12 (stereo not given)	-7	x	x	-10	x	x
CN1C=C/C(=C\c2cc[n+](C)c3ccccc23)c2ccccc21	40	60*	1	3	55*	0.4
O=C(/C=C/c1cccc([N+](=O)[O-])c1)c1ccco1	1	x	x	17	x	x
CCN(CC)c1ccc2c(C)c(Cl)c(=O)oc2c1	5	12	-2	9	27	0.7
c1ccc(-c2nnc(CN3CCCc4ccccc43)o2)cc1	13	4	-2	-1	0	1
Cc1ccc(-n2cccc2/C=C2\C(=N)N3N=C(c4ccco4)SC3=NC2=O)cc1	-23	-2	-11	14	56*	0.4
CCCCC[C@H](O)/C=C/[C@@H]1[C@@H](C/C=C\CCCC(=O)O)[C@@H](O)C[C@H]1O	-1	11	7	-7	-4	1
COc1cc(/C=C2/C(=O)c3cccc([N+](=O)[O-])c3C2=O)c(Br)cc1O	19	-3	23	29	50*	0.5
CCS(=O)(=O)Nc1ccc(C2=NN(S(C)(=O)=O)C(c3cccs3)C2)cc1 (stereo not given)	-1	7	-5	-1	13	0.9
Cc1cc(C)c2c(=O)n3c(nc2c1)C(Cc1ccc(O)cc1)NC(=O)c1cccnc1-3 (stereo not given)	1	x	x	x	x	x
CCc1c(C)[nH]c2ccc(OC)cc2c1=S	67*	16	-12	10	26	0.7
CCN(Cc1nc2ccccc2c(=O)[nH]1)C(=O)c1cccc(OCc2c(C)noc2C)c1	3	x	x	-2	x	x
COc1ccc(Cl)cc1-c1nc(SCC(=O)NC(C)C(C)C)n[nH]1 (stereo not given)	19	-6	2	-5	10	0.9
Cn1cc(/C=C2\SC(=O)NC2=S)c2ccccc21	6	11	1	-7	54*	0.5
O=C(c1ccco1)N(Cc1ccc2c(c1)OCO2)Cc1cc2cc3c(cc2[nH]c1=O)OCO3	-11	x	-12	9	x	x
CCOc1ccc(CN(C)CC(=O)NCc2ccc(F)cc2)cc1	15	x	x	-10	x	x
CCOc1ccc(CCNC(=O)c2nnn(CC(=O)Nc3ccccc3C)c2N)cc1OCC	-16	x	x	-3	x	x
CC(C)c1ccc(/C=N/Nc2cc(N3CCOCC3)nc(N3CCOCC3)n2)cc1	22	24	-17	2	63*	0.4
Cc1ccc(C)n1-c1ccc(N2CCOCC2)c(Br)c1	9	0	-3	-2	56*	0.4
SMILES	PfG6PD inh	G6PDH CS	Tb hexokinase	HKDC1 inhibitor	Diaph inh CS	Diaphorase act
COc1ccc(NC(=O)c2cc(S(=O)(=O)N3CCOCC3)ccc2C)cc1S(=O)(=O)N1CCCCC1	-9	x	x	1	x	x
Cc1oc2c(c1C(=O)NCc1cccnc1)C(=O)c1ccccc1C2=O	103*	59*	-7	27	0	1
CC(C)OC(=O)Cn1cc(C#N)c2ccccc21	7	6	-2	-4	17	0.8
C/C(CC(=O)N1CCN(C=O)CC1)=N\NC(=O)c1ccc([N+](=O)[O-])cc1	-9	3	-5	-12	x	x
CCOC(=O)c1c(-c2cccs2)csc1NC(=O)c1ccco1	3	0	-16	5	0	1
O=C(c1ccc(-c2ccccc2Cl)o1)N1CCN(S(=O)(=O)c2cccs2)CC1	-4	x	x	0	x	x
O=C1c2ccccc2C(=O)c2c1cccc2N(CCO)CCO	12	x	x	8	x	x

Source: PubChem (several laboratories)
